Activity calls are given as the source filed them. The rule behind the calls is not given here.
Tests used:
[1] = test system: Plasmodium yoelii; assay: Antimalarial activity as reduced parasitaemia against Plasmodium yoelii 17X infected CD1 mice (Mus musculus) after 4 days; assay type: functional; details: 96 h
[2] = test system: Plasmodium yoelii; assay: Antimalarial activity as ED100 in peripheral blood against Plasmodium yoelii 17X infected CD1 mice (Mus musculus) after 4 days; assay type: functional
[3] = test system: Heme; assay: Binding affinity to heme in DMSO assessed as equilibrium constant by UV-visible spectrophotometry; set-up: scale not given here
How it was run: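 Haem titrations were run in buffered 40% DMSO so that haem stays monomeric and aggregation and μ-oxo dimer formation are minimised. Binding data were fitted mathematically to two alternative binding-process models to pick the best fit.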

[4] = test system: Heme; assay: Binding affinity to heme in 20 mM SDS surfactant assessed as equilibrium constant by UV-visible spectrophotometry
[5] = test system: Heme; assay: Binding affinity to heme in 50 mM SDS surfactant assessed as equilibrium constant by UV-visible spectrophotometry
[6] = test system: Heme; assay: Binding affinity to heme in […] CTAB surfactant assessed as equilibrium constant by UV-visible spectrophotometry
[7] = test system: Heme; assay: Binding affinity to heme in 5 mM CTAB surfactant assessed as equilibrium constant by UV-visible spectrophotometry
[8] = test system: Heme; assay: Binding affinity to heme in 20 mM CTAB surfactant assessed as equilibrium constant by UV-visible spectrophotometry
[9] = test system: Heme; assay: Binding affinity to heme in 1.2 mM TX-100 surfactant assessed as equilibrium constant by UV-visible spectrophotometry
[10] = test system: Rhesus monkey; assay: Toxicity in monkey assessed as increase in QTc interval; assay type: organism-based, Macaca mulatta; details: in vivo
How it was run: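 Repeat-dose toxicity studies in monkeys, with QTc intervals and ECG rhythm monitored.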

[11] = target: Voltage-gated inwardly rectifying potassium channel KCNH2 (Homo sapiens, UniProt Q12809); assay: Inhibition of human cloned ERG
Chain of Voltage-gated inwardly rectifying potassium channel KCNH2 (Q12809 whole entry): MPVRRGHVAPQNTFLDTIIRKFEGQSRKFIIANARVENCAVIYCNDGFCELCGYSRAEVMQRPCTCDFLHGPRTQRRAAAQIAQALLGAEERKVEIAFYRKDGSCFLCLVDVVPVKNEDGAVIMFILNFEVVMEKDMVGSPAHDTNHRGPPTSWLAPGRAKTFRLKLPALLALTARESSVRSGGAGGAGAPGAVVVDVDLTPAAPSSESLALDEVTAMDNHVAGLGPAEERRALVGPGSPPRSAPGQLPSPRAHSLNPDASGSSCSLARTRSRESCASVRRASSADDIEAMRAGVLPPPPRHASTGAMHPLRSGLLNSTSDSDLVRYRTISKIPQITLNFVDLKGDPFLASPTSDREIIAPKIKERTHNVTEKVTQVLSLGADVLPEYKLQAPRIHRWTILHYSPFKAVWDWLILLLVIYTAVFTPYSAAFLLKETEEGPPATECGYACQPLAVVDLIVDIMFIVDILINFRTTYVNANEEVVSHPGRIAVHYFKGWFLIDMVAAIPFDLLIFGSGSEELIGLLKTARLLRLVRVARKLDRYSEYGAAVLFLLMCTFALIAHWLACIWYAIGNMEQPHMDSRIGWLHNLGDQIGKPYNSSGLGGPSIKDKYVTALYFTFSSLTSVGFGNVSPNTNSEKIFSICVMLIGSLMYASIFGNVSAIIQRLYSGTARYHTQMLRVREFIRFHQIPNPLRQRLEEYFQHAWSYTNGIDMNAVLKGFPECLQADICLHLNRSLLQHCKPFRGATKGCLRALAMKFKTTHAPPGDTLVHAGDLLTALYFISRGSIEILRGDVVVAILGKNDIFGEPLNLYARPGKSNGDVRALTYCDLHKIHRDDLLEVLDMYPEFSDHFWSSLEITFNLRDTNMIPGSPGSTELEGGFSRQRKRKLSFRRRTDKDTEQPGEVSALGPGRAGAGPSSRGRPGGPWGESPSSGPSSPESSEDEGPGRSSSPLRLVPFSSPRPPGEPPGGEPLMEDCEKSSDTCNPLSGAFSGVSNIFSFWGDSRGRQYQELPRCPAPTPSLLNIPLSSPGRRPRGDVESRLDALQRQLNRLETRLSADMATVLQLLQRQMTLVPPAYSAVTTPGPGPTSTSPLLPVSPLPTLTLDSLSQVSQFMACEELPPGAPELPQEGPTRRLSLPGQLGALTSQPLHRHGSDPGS

[12] = target: T1, Cytochrome P450 3A4 (Homo sapiens, UniProt P08684); assay: Inhibition of human recombinant CYP3A4 using phenyl-piperazinyl-methyl-benzyl-resofurin as substrate; assay type: ADME
T1 sequence (P08684 whole entry): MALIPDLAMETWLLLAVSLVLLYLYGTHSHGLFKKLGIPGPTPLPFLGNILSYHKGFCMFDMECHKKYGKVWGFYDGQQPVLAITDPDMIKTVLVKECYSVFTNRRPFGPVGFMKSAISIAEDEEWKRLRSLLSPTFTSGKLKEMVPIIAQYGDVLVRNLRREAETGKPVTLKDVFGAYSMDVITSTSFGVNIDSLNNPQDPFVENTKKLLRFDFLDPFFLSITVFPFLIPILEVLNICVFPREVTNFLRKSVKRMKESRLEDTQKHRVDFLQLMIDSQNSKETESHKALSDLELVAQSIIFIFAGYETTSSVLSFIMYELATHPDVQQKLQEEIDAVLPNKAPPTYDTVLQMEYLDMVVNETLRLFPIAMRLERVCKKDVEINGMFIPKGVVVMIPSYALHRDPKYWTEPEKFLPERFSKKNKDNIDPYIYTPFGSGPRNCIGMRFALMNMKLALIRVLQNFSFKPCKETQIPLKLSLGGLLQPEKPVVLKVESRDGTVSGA
How it was run: (§1)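 Concentration-dependent inhibition of major human cytochrome P450 isozymes (recombinant enzymes) was tested using fluorescent probe substrates. Mean IC50 values were reported.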

[13] = organism: Mus musculus; assay: Protein binding in mouse; assay type: ADME, organism-based; details: in vivo
How it was run: (§2)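 Protein binding and blood-cell association were assessed in vitro in plasma or whole blood from preclinical species and humans.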

[14] = test system: Plasmodium yoelii; assay: Antimalarial activity as reduced parasitaemia at day 4 against Plasmodium yoelii 17X infected CD1 mice (Mus musculus) at 40 mg/kg; assay type: functional, organism-based; set-up: dose 40 mg/kg
How it was run: (§3)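 Standard Peters 4-day test in female age-matched CD1 mice, randomised into groups of 5. Mice were infected iv on day 0 with 6.4 × 10^6 or 10.0 × 10^6 parasites (P. berghei or P. yoelii) from infected donors. Peripheral-blood parasitaemia was read by flow cytometry at day 4 and compared with vehicle-treated groups. Doses ranged up to 40 mg/kg.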

[15] = organism: Homo sapiens; assay: Protein binding in human; assay type: ADME, organism-based; details: in vivo; how it was run: as §2
[16] = Clearance in iv and orally dosed dog blood; assay type: ADME, organism-based, Canis lupus familiaris; details: whole blood
How it was run: (§4)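 Single intravenous and oral doses were given to the mouse, rat, dog and/or monkey. Drug was measured in blood to derive blood clearance, elimination half-life and % oral bioavailability.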

[17] = target: Cytochrome P450 2D6 (Homo sapiens, UniProt P10635); assay: Inhibition of human recombinant CYP2D6; assay type: ADME; how it was run: as §1
Chain of Cytochrome P450 2D6 (P10635 whole entry): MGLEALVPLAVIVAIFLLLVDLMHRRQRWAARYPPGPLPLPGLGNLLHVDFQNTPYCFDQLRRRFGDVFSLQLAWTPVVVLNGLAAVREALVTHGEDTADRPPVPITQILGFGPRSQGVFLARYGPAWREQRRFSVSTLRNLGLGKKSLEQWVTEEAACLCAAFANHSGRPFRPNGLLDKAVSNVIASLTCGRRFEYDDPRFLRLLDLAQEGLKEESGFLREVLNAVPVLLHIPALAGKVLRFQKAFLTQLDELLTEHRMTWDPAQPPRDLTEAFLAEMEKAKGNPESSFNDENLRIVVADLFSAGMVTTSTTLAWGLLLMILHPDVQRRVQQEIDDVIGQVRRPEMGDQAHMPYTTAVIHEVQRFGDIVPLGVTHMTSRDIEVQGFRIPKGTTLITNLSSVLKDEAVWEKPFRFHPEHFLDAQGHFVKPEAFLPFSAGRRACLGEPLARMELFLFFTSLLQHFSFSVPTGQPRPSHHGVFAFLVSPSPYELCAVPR

[18] = target: Cytochrome P450 2C19 (Homo sapiens, UniProt P33261); assay: Inhibition of human recombinant CYP2C19; assay type: ADME; how it was run: as §1
Chain of Cytochrome P450 2C19 (P33261 whole entry): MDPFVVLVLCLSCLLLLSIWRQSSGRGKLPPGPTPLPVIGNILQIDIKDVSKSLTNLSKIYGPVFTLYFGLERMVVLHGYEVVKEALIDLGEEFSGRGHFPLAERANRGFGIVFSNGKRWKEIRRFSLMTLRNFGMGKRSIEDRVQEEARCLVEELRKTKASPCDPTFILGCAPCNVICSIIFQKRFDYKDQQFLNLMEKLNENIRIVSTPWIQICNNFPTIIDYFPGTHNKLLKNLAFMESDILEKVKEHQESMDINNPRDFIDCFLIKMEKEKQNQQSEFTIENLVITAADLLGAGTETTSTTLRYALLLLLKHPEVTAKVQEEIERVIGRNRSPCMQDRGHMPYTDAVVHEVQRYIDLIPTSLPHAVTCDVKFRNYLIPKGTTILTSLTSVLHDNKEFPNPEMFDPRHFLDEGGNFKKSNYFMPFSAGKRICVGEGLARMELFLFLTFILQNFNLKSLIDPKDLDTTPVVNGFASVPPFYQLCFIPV

[19] = target: T2, Cytochrome P450 2C8 (Homo sapiens, UniProt P10632); assay: Inhibition of human recombinant CYP2C8; assay type: ADME; how it was run: as §1
T2 sequence (P10632 whole entry): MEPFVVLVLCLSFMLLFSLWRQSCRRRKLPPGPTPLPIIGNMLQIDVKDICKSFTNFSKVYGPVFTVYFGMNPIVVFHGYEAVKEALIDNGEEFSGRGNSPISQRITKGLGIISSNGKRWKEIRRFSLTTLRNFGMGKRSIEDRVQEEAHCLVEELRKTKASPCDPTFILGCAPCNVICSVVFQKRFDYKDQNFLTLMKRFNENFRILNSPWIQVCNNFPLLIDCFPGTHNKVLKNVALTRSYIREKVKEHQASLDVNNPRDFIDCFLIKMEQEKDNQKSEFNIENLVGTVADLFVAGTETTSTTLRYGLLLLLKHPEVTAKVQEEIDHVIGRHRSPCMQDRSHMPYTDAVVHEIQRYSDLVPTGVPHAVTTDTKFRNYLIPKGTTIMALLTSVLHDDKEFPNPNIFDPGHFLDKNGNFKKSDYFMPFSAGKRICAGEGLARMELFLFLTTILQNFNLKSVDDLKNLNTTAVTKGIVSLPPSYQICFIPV

[20] = target: Cytochrome P450 2C9 (Homo sapiens, UniProt P11712); assay: Inhibition of human recombinant CYP2C9; assay type: ADME; how it was run: as §1
Chain of Cytochrome P450 2C9 (P11712 whole entry): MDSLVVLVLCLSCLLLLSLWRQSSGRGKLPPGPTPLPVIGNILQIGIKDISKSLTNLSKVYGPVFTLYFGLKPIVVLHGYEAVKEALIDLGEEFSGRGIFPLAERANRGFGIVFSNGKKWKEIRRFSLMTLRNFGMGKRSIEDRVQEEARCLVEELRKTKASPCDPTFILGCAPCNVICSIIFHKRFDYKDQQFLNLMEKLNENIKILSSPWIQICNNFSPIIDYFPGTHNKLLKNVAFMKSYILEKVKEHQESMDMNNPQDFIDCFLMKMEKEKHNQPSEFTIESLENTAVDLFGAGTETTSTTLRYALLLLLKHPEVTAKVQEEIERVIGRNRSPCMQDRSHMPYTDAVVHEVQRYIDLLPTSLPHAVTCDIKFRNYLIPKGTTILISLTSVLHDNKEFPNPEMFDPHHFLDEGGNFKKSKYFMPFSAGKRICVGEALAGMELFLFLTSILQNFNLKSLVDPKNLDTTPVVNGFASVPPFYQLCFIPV

[21] = target: T3, Cytochrome P450 1A2 (Homo sapiens, UniProt P05177); assay: Inhibition of human recombinant CYP1A2; assay type: ADME; how it was run: as §1
T3 sequence (P05177 whole entry): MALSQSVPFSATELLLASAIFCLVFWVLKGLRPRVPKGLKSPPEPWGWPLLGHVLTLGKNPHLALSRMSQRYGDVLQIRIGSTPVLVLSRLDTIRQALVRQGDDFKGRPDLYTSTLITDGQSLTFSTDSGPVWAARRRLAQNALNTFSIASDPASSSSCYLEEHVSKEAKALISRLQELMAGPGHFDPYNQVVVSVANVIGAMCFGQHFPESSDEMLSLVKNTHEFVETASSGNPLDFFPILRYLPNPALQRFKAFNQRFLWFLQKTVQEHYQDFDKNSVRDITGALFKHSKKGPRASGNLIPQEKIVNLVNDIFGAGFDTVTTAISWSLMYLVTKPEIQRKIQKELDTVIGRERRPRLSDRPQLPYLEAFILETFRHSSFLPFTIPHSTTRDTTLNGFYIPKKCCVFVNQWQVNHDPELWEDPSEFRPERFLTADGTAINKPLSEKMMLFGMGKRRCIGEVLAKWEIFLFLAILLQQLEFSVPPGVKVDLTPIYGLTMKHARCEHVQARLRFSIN

[22] = target: T1, Cytochrome P450 3A4; assay: Inhibition of human recombinant CYP3A4 using […] as substrate; assay type: ADME
[23] = test system: Plasmodium falciparum; assay: Antimalarial activity against chloroquine-sensitive Plasmodium falciparum 3D7 in human erythrocytes after 48 hrs by [3H]hypoxanthine uptake; assay type: functional, organism-based
How it was run: (§5)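 P. falciparum grown in human erythrocytes in RPMI 1640 with 25 mM HEPES, 32 mM NaHCO3 and 10% human serum, gassed 3% O2/4% CO2/93% N2. Assay at 2% parasitemia, 0.5% hematocrit, drug stocks in DMSO diluted in medium, in triplicate. After 24 h at 37 °C, [3H]-hypoxanthine added and incubation continued 24 h. Scintillation counting; IC50 by probit interpolation of log dose-response, three independent experiments.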

[24] = test system: Plasmodium falciparum; assay: Antimalarial activity against chloroquine-sensitive Plasmodium falciparum HB3 in human erythrocytes after 48 hrs by [3H]hypoxanthine uptake; assay type: functional, organism-based; how it was run: as §5
[25] = test system: Plasmodium falciparum; assay: Antimalarial activity against chloroquine-resistant Plasmodium falciparum K1 in human erythrocytes after 48 hrs by [3H]hypoxanthine uptake; assay type: functional, organism-based; how it was run: as §5
[26] = test system: Plasmodium berghei; assay: Antimalarial activity as reduced parasitaemia against Plasmodium berghei ANKA infected CD1 mice (Mus musculus) after 4 days; assay type: functional; details: 96 h; how it was run: as §3
[27] = Clearance in iv and orally dosed monkey blood; assay type: ADME, organism-based, Macaca mulatta; details: rhesus monkey, whole blood; how it was run: as §4
[28] = Oral bioavailability in monkey; assay type: ADME, organism-based, Macaca mulatta; details: rhesus monkey, in vivo; how it was run: as §4
[29] = Oral bioavailability in mouse; assay type: ADME, organism-based; details: in vivo; how it was run: as §4
[30] = Clearance in iv and orally dosed rat blood; assay type: ADME, organism-based; details: whole blood; how it was run: as §4
[31] = Elimination half life in orally dosed mouse; assay type: ADME, organism-based; details: in vivo, po, read-out: beta t1/2 (converted); how it was run: as §4
[32] = Ratio of drug level in blood to plasma in human; assay type: ADME, cell-free; details: read-out: BPR
How it was run: (§6)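 Red blood cell association measured in vitro in whole blood from the species named, alongside plasma protein binding. Read-out is the ratio of drug concentration in whole blood to that in plasma.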

[33] = test system: Plasmodium yoelii; assay: Antimalarial activity as ED100 in peripheral blood at day 23 against Plasmodium yoelii 17X infected CD1 mice (Mus musculus); assay type: functional
[34] = Clearance in iv and orally dosed mouse blood; assay type: ADME, organism-based; details: whole blood; how it was run: as §4
[35] = Oral bioavailability in rat; assay type: ADME, organism-based; details: in vivo; how it was run: as §4
[36] = Oral bioavailability in dog; assay type: ADME, organism-based, Canis lupus familiaris; details: in vivo; how it was run: as §4
[37] = Elimination half life in orally dosed monkey; assay type: ADME, organism-based, Macaca mulatta; details: rhesus monkey, in vivo, po; read-out: beta t1/2 (converted); how it was run: as §4
[38] = Ratio of drug level in blood to plasma in dog; assay type: ADME, cell-free, Canis lupus familiaris; details: read-out: BPR; how it was run: as §6

Row | SMILES | ED50 [1] [mg/kg] | ED90 [1] [mg/kg] | Activity [3] | Activity [10] | IC50 [11] [µM] | IC50 [12] [µM] | Activity [13] [%] | Activity [14] | Activity [15] [%] | clearance [16] [mL/min/kg] | IC50 [17] [µM] | IC50 [18] [µM] | IC50 [19] [µM] | IC50 [20] [µM] | IC50 [21] [µM] | IC50 [23] [µM] | IC50 [24] [µM] | IC50 [25] [µM] | ED50 [26] [mg/kg] | ED90 [26] [mg/kg] | other results
1 | CCN(CC)CCCC(C)Nc1ccnc2cc(Cl)ccc12 (configuration not stated) [CHLOROQUINE] | 3.3 | 4.4 | 5.3 | Toxic |  |  |  |  |  |  |  |  |  |  |  |  |  |  |  |  | Activity [2]: >40 mg/kg; Activity [4]: 4.4; Activity [5]: 3.8; Activity [6]: 4; Activity [7]: 4.69; Activity [8]: 4.7; Activity [9]: 6.23
2 | CCNCc1cc(Nc2ccnc3cc(Cl)ccc23)ccc1O [DESETHYL AMODIAQUINE] |  |  |  |  | 9.5 | > 100 | 74 | inactive | 86 |  |  |  |  |  |  |  |  |  |  |  | 
3 | CCNCc1ccc(Nc2ccnc3cc(Cl)ccc23)cc1O [DESETHYL ISOQUINE] |  |  |  |  |  | ≥ 55 |  |  |  | 12 | 3.4 | 62 | 23 | > 100 | 8 | 0.0092 | 0.0142 | 0.0176 | 5.3 | 7.3 | IC50 ([22]; read-out: IC50): > 100 µM; clearance [27]: 49 mL/min/kg; bioavailability [28]: 40%
4 | CC(C)(C)NCc1ccc(Nc2ccnc3cc(Cl)ccc23)cc1O [GSK-369796] | 3.8 | 5.4 | 5.23 |  | 7.5 | > 100 | 93 |  | 88 | 6.3 | 3 | 24 | 23 | ≥ 90 | 29 | 0.0112 | 0.0126 | 0.0132 | 2.8 | 4.7 | bioavailability [29]: 100%; clearance [30]: 26 mL/min/kg; half-life [31]: 3 h; IC50 [22]: Active; blood plasma ratio [32]: 1.2; Activity [33]: 20 mg/kg; clearance [27]: 14.5 mL/min/kg; clearance [34]: 17 mL/min/kg; bioavailability [35]: 89%; bioavailability [36]: 68%; bioavailability [28]: 100%; half-life [37]: 11 h; blood plasma ratio [38]: 15
5 | CCCCN(CCCC)CCC(O)c1cc2c(Cl)cc(Cl)cc2c2cc(C(F)(F)F)ccc12 (configuration not stated) [HALOFANTRINE] |  |  |  | Toxic |  |  |  |  |  |  |  |  |  |  |  |  |  |  |  |  | 
6 | CCN(CC)Cc1ccc(Nc2ccnc3cc(Cl)ccc23)cc1O [ISOQUINE] |  |  |  |  | 3.9 |  |  | inactive |  | 151 |  |  |  |  |  | 0.0116 | 0.0126 | 0.0176 | 3.7 | 5.3 | IC50 [22]: Active

From ChEMBL document CHEMBL1140918, “Candidate selection and preclinical evaluation of N-tert-butyl isoquine (GSK369796), an affordable and effective 4-aminoquinoline antimalarial for the 21st century” (J Med Chem, 2009)
